≈ marks a conversion by molar mass, not a printed value.
Key:
Nannizzia gypsea = test: Antifungal activity against Microsporum gypseum PTCC 5070 after […] by agar dilution method; assay type: functional
Procedure, shortened: (§1)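 Agar dilution on Sabouraud dextrose agar. Compound stocks in DMSO. Inocula about 10^5 CFU/mL from log-phase broth cultures. Plates run in triplicate at 30 °C: about 24–48 h for yeasts, about 72 h for moulds, about 168 h for dermatophytes. MIC is the lowest concentration with no visible growth on the plate.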

Helicobacter pylori [1] = test: Antibacterial activity against Helicobacter pylori isolate assessed as inhibition zone diameter at 1 ug/disk after 3-5 days by paper disk diffusion assay; assay type: functional
Procedure, shortened: (§2)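 Filter-paper disk diffusion (6 mm disks), with the compound applied in 40 µL methanol and dried. Disks placed on Mueller–Hinton agar with 7% defibrinated horse blood, inoculated with 48 h H. pylori clinical-isolate suspension at 2 McFarland (10^7-10^8 CFU/mL). Incubated 3–5 days at 37 °C microaerophilically (5% O2, 15% CO2, 80% N2). Mean inhibition-zone diameter (mm) from triplicates.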

Aspergillus niger = test: Antifungal activity against Aspergillus niger PTCC 5012 after 72 hrs by agar dilution method; assay type: functional; procedure, shortened: as §1
Helicobacter pylori [2] = test: Antibacterial activity against metronidazole-sensitive Helicobacter pylori assessed as inhibition zone diameter at 16 ug/disk after 3-5 days by paper disk diffusion assay; assay type: functional
Procedure, shortened: (§3)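 Filter paper disks (6 mm) loaded with compound in 40 μL methanol, dried, placed on Mueller–Hinton agar with 7% defibrinated horse blood pre-inoculated with H. pylori suspension (2 McFarland, 10⁷-10⁸ CFU/mL; 48 h cultures checked for coccoid forms); incubated microaerophilically (5% O2, 15% CO2, 80% N2) at 37 °C for 3–5 days; mean inhibition zone diameter (mm) of triplicates.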

Escherichia coli = test: Antibacterial activity against Escherichia coli ATCC 8739 after 18 hrs by serial dilution method; assay type: functional; conditions: ATCC 8739, 18 h
Procedure, shortened: (§4)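 Agar dilution MIC. Compound stock diluted with water, then serially doubled in melted Mueller–Hinton agar to 64, 32, 16 and 8 µg/mL. Plates inoculated with 1-5 × 10^4 CFU and incubated 18 h at 37 °C. MIC is the lowest concentration giving no visible growth.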

Helicobacter pylori [3] = test: Antibacterial activity against Helicobacter pylori isolate assessed as inhibition zone diameter at 16 ug/disk after 3-5 days by paper disk diffusion assay; assay type: functional; procedure, shortened: as §2
Helicobacter pylori [4] = test: Antibacterial activity against Helicobacter pylori isolate assessed as inhibition zone diameter at 8 ug/disk after 3-5 days by paper disk diffusion assay; assay type: functional; procedure, shortened: as §2
[5] = Cytotoxicity against mouse NIH/3T3 cells after 72 hrs by MTT assay; assay type: cell-based; conditions: NIH3T3, 72 h
Procedure, shortened: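 NIH/3T3 mouse fibroblasts in exponential phase trypsinized and seeded at 5×10^4 cells/mL, then given serially diluted compound in triplicate and incubated 72 h. MTT (5 mg/mL solution) added for 1 h, formazan dissolved in DMSO, absorbance read at 492 nm. IC50 calculated from dose-response curves versus untreated controls, as mean ± SD of triplicates.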

Saccharomyces cerevisiae = test: Antifungal activity against Saccharomyces cerevisiae PTCC 5177 after 72 hrs by agar dilution method; assay type: functional
Helicobacter pylori [6] = test: Antibacterial activity against Helicobacter pylori isolate assessed as inhibition zone diameter at 32 ug/disk after 3-5 days by paper disk diffusion assay; assay type: functional; procedure, shortened: as §2
Klebsiella pneumoniae = test: Antibacterial activity against Klebsiella pneumoniae ATCC 10031 after 18 hrs by serial dilution method; assay type: functional; conditions: ATCC 10031, 18 h; procedure, shortened: as §4
Helicobacter pylori [7] = test: Antibacterial activity against Helicobacter pylori isolate assessed as inhibition zone diameter at 4 ug/disk after 3-5 days by paper disk diffusion assay; assay type: functional; procedure, shortened: as §2
Helicobacter pylori [8] = test: Antibacterial activity against Helicobacter pylori isolate assessed as inhibition zone diameter at 2 ug/disk after 3-5 days by paper disk diffusion assay; assay type: functional; procedure, shortened: as §2
Helicobacter pylori [9] = test: Antibacterial activity against metronidazole-sensitive Helicobacter pylori assessed as inhibition zone diameter at 8 ug/disk after 3-5 days by paper disk diffusion assay; assay type: functional; procedure, shortened: as §2
Candida albicans = test: Antifungal activity against Candida albicans PTCC 5027 after 72 hrs by agar dilution method; assay type: functional
Staphylococcus aureus = test: Antibacterial activity against Staphylococcus aureus ATCC 6538P after 18 hrs by serial dilution method; assay type: functional; procedure, shortened: as §4
Helicobacter pylori [10] = test: Antibacterial activity against metronidazole-sensitive Helicobacter pylori assessed as inhibition zone diameter at 32 ug/disk after 3-5 days by paper disk diffusion assay; assay type: functional; procedure, shortened: as §2
[11] = system: Staphylococcus epidermidis; test: Antibacterial activity against Staphylococcus epidermidis ATCC 12228 after 18 hrs by serial dilution method; assay type: functional; conditions: ATCC 12228, 18 h; procedure, shortened: as §4
Helicobacter pylori [12] = test: Antibacterial activity against Helicobacter pylori isolate assessed as inhibition zone diameter at 0.5 ug/disk after 3-5 days by paper disk diffusion assay; assay type: functional; procedure, shortened: as §2
Helicobacter pylori [13] = test: Antibacterial activity against metronidazole-resistant Helicobacter pylori assessed as inhibition zone diameter at 32 ug/disk after 3-5 days by paper disk diffusion assay; assay type: functional; procedure, shortened: as §3
Helicobacter pylori [14] = test: Antibacterial activity against metronidazole-resistant Helicobacter pylori assessed as inhibition zone diameter at 8 ug/disk after 3-5 days by paper disk diffusion assay; assay type: functional; procedure, shortened: as §3
Helicobacter pylori [15] = test: Antibacterial activity against metronidazole-resistant Helicobacter pylori assessed as inhibition zone diameter at 16 ug/disk after 3-5 days by paper disk diffusion assay; assay type: functional; procedure, shortened: as §3

| Structure (SMILES) | MIC (Nannizzia gypsea) [µg/mL] | Activity (Helicobacter pylori [1]) [mm] | MIC (Aspergillus niger) [µg/mL] | Activity (Helicobacter pylori [2]) [mm] | MIC (Escherichia coli) [µg/mL] | Activity (Helicobacter pylori [3]) [mm] | Activity (Helicobacter pylori [4]) [mm] | IC50 [5] [µg/mL] | MIC (Saccharomyces cerevisiae) [µg/mL] | Activity (Helicobacter pylori [6]) [mm] | MIC (Klebsiella pneumoniae) [µg/mL] | Activity (Helicobacter pylori [7]) [mm] | Activity (Helicobacter pylori [8]) [mm] | Activity (Helicobacter pylori [9]) [mm] | MIC (Candida albicans) [µg/mL] | MIC (Staphylococcus aureus) [µg/mL] | Activity (Helicobacter pylori [10]) [mm] | MIC [11] [µg/mL] | Activity (Helicobacter pylori [12]) [mm] | Activity (Helicobacter pylori [13]) [mm] | further results |
| --- | --- | --- | --- | --- | --- | --- | --- | --- | --- | --- | --- | --- | --- | --- | --- | --- | --- | --- | --- | --- | --- |
| CCSCCSc1nnc(-c2ccc([N+](=O)[O-])s2)s1 | > 32 | 22.9 | > 32 | 50 | > 32 | 47 | 44.4 | 4.5 (≈ 13.5 µM) | > 32 | 47.2 | > 32 | 37.1 | 28.9 | 50 | > 32 | > 32 | 50 | 32 (≈ 96 µM) | 16.8 | – | – |
| CCS(=O)(=O)CCSc1nnc(-c2cccc([N+](=O)[O-])c2)s1 | > 32 | – | > 32 | 6 | > 32 | – | – | – | > 32 | – | > 32 | – | – | 6 | > 32 | > 32 | 26 | 32 (≈ 89 µM) | – | 25 | – |
| CCS(=O)(=O)CCSc1nnc(-c2ccc([N+](=O)[O-])cc2)s1 | > 32 | – | > 32 | 24 | > 32 | – | – | – | > 32 | – | > 32 | – | – | 19 | > 32 | > 32 | 30 | 32 (≈ 89 µM) | – | 27 | – |
| CCS(=O)(=O)CCSc1nnc(-c2ncc([N+](=O)[O-])n2C)s1 | > 32 | 11.9 | > 32 | 40 | > 32 | 35.8 | 29.7 | 100 (≈ 275 µM) | > 32 | 40.7 | > 32 | 23.4 | 16.5 | 35 | > 32 | > 32 | 47 | 32 (≈ 88 µM) | 8.5 | – | Activity (Helicobacter pylori [14]): 36 mm |
| CCSCCSc1nnc(-c2cccc([N+](=O)[O-])c2)s1 | > 32 | – | > 32 | 6 | > 32 | – | – | – | > 32 | – | > 32 | – | – | 6 | > 32 | > 32 | 9 | 32 (≈ 97.7 µM) | – | – | – |
| CCSCCSc1nnc(-c2ccc([N+](=O)[O-])cc2)s1 | > 32 | – | > 32 | 16 | > 32 | – | – | – | > 32 | – | > 32 | – | – | 6 | > 32 | > 32 | 20 | 32 (≈ 97.7 µM) | – | – | – |
| CCS(=O)(=O)CCSc1nnc(-c2ccc([N+](=O)[O-])o2)s1 | > 32 | 12.6 | > 32 | 43 | > 32 | 33.1 | 29.1 | 4.2 (≈ 12 µM) | > 32 | 36.5 | > 32 | 23.5 | 18.3 | 37 | > 32 | > 32 | 46 | 32 (≈ 91.6 µM) | 6.6 | 41 | Activity (Helicobacter pylori [15]): 34 mm; Activity (Helicobacter pylori [14]): 29 mm |
| CCS(=O)(=O)CCSc1nnc(-c2ccc([N+](=O)[O-])s2)s1 | > 32 | 24.9 | > 32 | >50 | > 32 | 46.7 | 44.2 | 11.6 (≈ 31.7 µM) | > 32 | 47.6 | > 32 | 37.5 | 31.9 | >50 | > 32 | > 32 | >50 | 32 (≈ 87.6 µM) | 18.2 | – | – |
| CCSCCSc1nnc(-c2ccccc2[N+](=O)[O-])s1 | > 32 | – | > 32 | 6 | > 32 | – | – | – | > 32 | – | > 32 | – | – | 6 | > 32 | > 32 | 6 | 32 (≈ 97.7 µM) | – | – | – |
| CCS(=O)(=O)CCSc1nnc(-c2ccccc2[N+](=O)[O-])s1 | > 32 | – | > 32 | 9 | > 32 | – | – | – | > 32 | – | > 32 | – | – | 6 | > 32 | > 32 | 15 | 32 (≈ 89 µM) | – | 13 | – |
| CC1(C)S[C@@H]2[C@H](NC(=O)[C@H](N)c3ccc(O)cc3)C(=O)N2[C@H]1C(=O)O [AMOXICILLIN] | – | 24.5 | – | – | – | – | – | – | – | – | – | – | – | – | – | – | – | – | – | – | – |
| Cc1ncc([N+](=O)[O-])n1CCO [METRONIDAZOLE] | – | 6 | – | 23 | – | 18.4 | 16.3 | – | – | 20.7 | – | 8.75 | 7.5 | 18 | – | – | 27 | – | 6 | 14 | Activity (Helicobacter pylori [15]): 12 mm; Activity (Helicobacter pylori [14]): 11 mm |
